Source: ChEMBL document CHEMBL2390834, “Structure-activity relationships for ferriprotoporphyrin IX association and β-hematin inhibition by 4-aminoquinolines using experimental and ab initio methods” (Bioorg Med Chem, 2013)

Legend:
Ferriprotoporphyrin IX = experiment: Binding affinity to ferriprotoporphyrin 9 at pH 7.5 by UV-vis spectrophotometric analysis in presence of 40% DMSO
Summary of the method: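 Association constant (log K) with Fe(III)PPIX measured by spectrophotometric titration in 40% aqueous (v/v) DMSO, pH 7.5, using a previously described method without modification.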

[1] = Inhibition of beta-hematin formation after 60 mins by colorimetric assay relative to Fe(3)PP9; type: functional
Summary of the method: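 4.5 M acetate drives β-hematin formation. Leftover Fe(III)PPIX is then reacted with 5% aqueous pyridine to give a low-spin bis-pyridyl complex, read colorimetrically. Prior method used unmodified; result reported as BHIA₅₀ (50% inhibitory activity).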

Plasmodium falciparum = experiment: Antimalarial activity against chloroquine-sensitive Plasmodium falciparum NF54 by [3H]hypoxanthine incorporation assay; type: functional, organism-based
Summary of the method: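 Chloroquine-sensitive NF54 P. falciparum parasites grown in vitro; growth measured by [³H]-hypoxanthine incorporation, essentially as in earlier work; IC50 in nM.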

## Nc1ccnc2ccccc12
Ferriprotoporphyrin IX
  log K: 3.83
[1]
  IA50: 10 equiv

## CCN(CC)CCNc1ccnc2cc(N)ccc12
Ferriprotoporphyrin IX
  log K: 4.35
[1]
  IA50: > 20 equiv

## Cc1ccc2c(N)ccnc2c1
Ferriprotoporphyrin IX
  log K: 4.17
[1]
  IA50: 10.8 equiv

## Nc1ccnc2cc(C(F)(F)F)ccc12
Ferriprotoporphyrin IX
  log K: 4.41
[1]
  IA50: 5.6 equiv

## CNc1ccnc2cc(Cl)ccc12
Ferriprotoporphyrin IX
  log K: 4.62
[1]
  IA50: 5.7 equiv

## CNc1ccnc2cc([N+](=O)[O-])ccc12
Ferriprotoporphyrin IX
  log K: 4.32
[1]
  IA50: 5.5 equiv

## COc1ccc2c(NCCN)ccnc2c1
Ferriprotoporphyrin IX
  log K: 4.47
[1]
  IA50: 10.6 equiv

## CCN(CC)CCNc1ccnc2cc(C)ccc12
Ferriprotoporphyrin IX
  log K: 4.86
[1]
  IA50: 17 equiv

## CNc1ccnc2cc(OC)ccc12
Ferriprotoporphyrin IX
  log K: 3.71
[1]
  IA50: 10.4 equiv

## CNc1ccnc2ccccc12
Ferriprotoporphyrin IX
  log K: 3.92
[1]
  IA50: 14.9 equiv

## CCN(CC)CCNc1ccnc2cc(C(F)(F)F)ccc12
Ferriprotoporphyrin IX
  log K: 4.67
[1]
  IA50: 8 equiv

## CCN(CC)CCNc1ccnc2cc([N+](=O)[O-])ccc12
Ferriprotoporphyrin IX
  log K: 4.65
[1]
  IA50: 3.1 equiv

## CCN(CC)CCNc1ccnc2cc(I)ccc12
Ferriprotoporphyrin IX
  log K: 5.02
[1]
  IA50: 2.8 equiv

## CCN(CC)CCNc1ccnc2cc(F)ccc12
Ferriprotoporphyrin IX
  log K: 4.6
[1]
  IA50: 9.7 equiv

## NC(=O)c1ccc2c(N)ccnc2c1
Ferriprotoporphyrin IX
  log K: 3.76
[1]
  IA50: 10.3 equiv

## COc1ccc2c(N)ccnc2c1
Ferriprotoporphyrin IX
  log K: 4.24
[1]
  IA50: 15.6 equiv

## Cc1ccc2c(NCCN)ccnc2c1
Plasmodium falciparum
  IC50: 0.037 µM
Ferriprotoporphyrin IX
  log K: 4.35
[1]
  IA50: 10.3 equiv

## CNc1ccnc2cc(N)ccc12
Ferriprotoporphyrin IX
  log K: 4.04
[1]
  IA50: > 20 equiv

## NCCNc1ccnc2cc(Cl)ccc12
Plasmodium falciparum
  IC50: 0.0046 µM
Ferriprotoporphyrin IX
  log K: 5.1
[1]
  IA50: 5.4 equiv

## CCN(CC)CCNc1ccnc2cc(OC)ccc12
Ferriprotoporphyrin IX
  log K: 4.83
[1]
  IA50: > 20 equiv

## Nc1ccc2c(N)ccnc2c1
Ferriprotoporphyrin IX
  log K: 3.44
[1]
  IA50: > 20 equiv

## NCCNc1ccnc2cc([N+](=O)[O-])ccc12
Plasmodium falciparum
  IC50: 0.747 µM
Ferriprotoporphyrin IX
  log K: 4.48
[1]
  IA50: 5.3 equiv

## N#Cc1ccc2c(N)ccnc2c1
Ferriprotoporphyrin IX
  log K: 4.32
[1]
  IA50: 6.1 equiv

## CNc1ccnc2cc(C(N)=O)ccc12
Ferriprotoporphyrin IX
  log K: 3.43
[1]
  IA50: 10.1 equiv

## Nc1ccnc2cc([N+](=O)[O-])ccc12
Ferriprotoporphyrin IX
  log K: 4.57
[1]
  IA50: 5.7 equiv

## CNc1ccnc2cc(C(F)(F)F)ccc12
Ferriprotoporphyrin IX
  log K: 4.18
[1]
  IA50: 5 equiv

## N#Cc1ccc2c(NCCN)ccnc2c1
Plasmodium falciparum
  IC50: 0.02 µM
Ferriprotoporphyrin IX
  log K: 4.47
[1]
  IA50: 6.3 equiv

## Nc1ccnc2cc(Cl)ccc12
Ferriprotoporphyrin IX
  log K: 5.01
[1]
  IA50: 5.8 equiv

## NCCNc1ccnc2ccccc12
Plasmodium falciparum
  IC50: 0.066 µM
Ferriprotoporphyrin IX
  log K: 4.38
[1]
  IA50: 10.6 equiv

## CCN(CC)CCNc1ccnc2ccccc12
Ferriprotoporphyrin IX
  log K: 4.75
[1]
  IA50: > 20 equiv

## NCCNc1ccnc2cc(C(F)(F)F)ccc12
Plasmodium falciparum
  IC50: 0.0086 µM
Ferriprotoporphyrin IX
  log K: 4.7
[1]
  IA50: 5.4 equiv

## CCN(CC)CCNc1ccnc2cc(Cl)ccc12
Ferriprotoporphyrin IX
  log K: 5.81
[1]
  IA50: 2.2 equiv

## CNc1ccnc2cc(C#N)ccc12
Ferriprotoporphyrin IX
  log K: 4.42
[1]
  IA50: 4.5 equiv

## CCN(CC)CCNc1ccnc2cc(Br)ccc12
Ferriprotoporphyrin IX
  log K: 4.99
[1]
  IA50: 4.4 equiv

## CNc1ccnc2cc(C)ccc12
Ferriprotoporphyrin IX
  log K: 4.01
[1]
  IA50: 11.1 equiv
